The values that follow come from ChEMBL document CHEMBL1142698, “Synthesis and biological evaluation of novel naphthocarbazoles as potential anticancer agents” (J Med Chem, 2005).

Each structure is given as a SMILES string.

Holding throughout (assay type): functional, cell-based
For assay [1], the system named is DU-145. Put plainly: In vitro antiproliferative activity against human prostate cancer DU145 cells. Summed up:
(§1)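 Cells from ATCC grown in RPMI 1640 with 10% fetal calf serum, 2 mM L-glutamine, penicillin/streptomycin and 10 mM HEPES (pH 7.4). Continuous exposure to graded concentrations for four doubling times. MTT added, then 4 h at 37 °C, formazan dissolved in DMSO and optical density read. IC50 is the concentration halving optical density versus untreated controls, from nine serial dilutions in duplicate.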

Another assay has as its system HT-29. The experiment in a line: In vitro antiproliferative activity against human colon carcinoma HT-29 cells. Summed up:
as §1

The test system of the next assay is L1210. Put plainly: In vitro antiproliferative activity against murine leukemia L1210 cells. As to conditions: Mus musculus. Summed up: as §1
The test system of assay [2] is DU-145. Put plainly: In vitro antiproliferative activity against human prostate cancer DU-145 cells. Summed up: as §1

What is called IC50 is the point on the concentration scale where inhibition reaches its midpoint. A low value points to higher potency. With `CN(C)CCCN1C(=O)c2c(c3c4cc(O)ccc4[nH]c3c3cc4ccccc4cc23)C1=O`, the IC50 in the assay with DU-145 [1] is 0.29 µM; with HT-29 it was 0.84 µM; in the assay on L1210, 0.13 µM.
On the same counts, the results for `C=CCn1c2ccccc2c2c3c(c4cc5ccccc5cc4c21)C(=O)N(C)C3=O` are 59.7 µM, 65.7 µM and 34 µM.
On to `CN(C)CCN1C(=O)c2c(c3c4ccccc4[nH]c3c3cc4ccccc4cc23)C1=O`, for which the figures for the IC50 in the assay on DU-145 [1] and with L1210 were 0.29 µM and 0.21 µM, respectively.
On the same counts, the results for `CN(C)CCN1C(=O)c2c(c3c4ccc(O)cc4[nH]c3c3cc4ccccc4cc23)C1=O` are 0.25 µM and 0.11 µM.
For `CN(C)CCn1c2ccccc2c2c3c(c4cc5ccccc5cc4c21)C(=O)N(C)C3=O` the same measures were 4.7 µM and 2.4 µM.
`COC1C(O)[C@@H](O)[C@H](n2c3c(Cl)cccc3c3c4c(c5c6cccc(Cl)c6[nH]c5c32)C(=O)NC4=O)O[C@@H]1CO` (single isomer, unassigned) [REBECCAMYCIN] returned an IC50 with L1210 of 0.14 µM.
Consider `O=C1c2c(c3c4cc(O)ccc4[nH]c3c3cc4ccccc4cc23)C(=O)N1CCNCCO`, for which the IC50 in the assay with DU-145 [1] came to 0.63 µM; with HT-29, 3.76 µM; in the assay with L1210 it was 0.29 µM.
For `CN1C(=O)c2c(c3c4ccccc4n(CC(O)CO)c3c3cc4ccccc4cc23)C1=O` (centres undefined) the same measures were 2.31 µM, 3.69 µM and 1.26 µM.
Take `CN1C(=O)c2c(c3c4ccc(O[Si](C)(C)C(C)(C)C)cc4[nH]c3c3cc4ccccc4cc23)C1=O`: the 50% inhibitory concentration (IC50) in the assay with DU-145 [1] stood at 5.6 µM; in the assay on L1210 it was 10.1 µM.
`CN(C)CCCN1C(=O)c2c(c3c4ccc(O)cc4[nH]c3c3cc4ccccc4cc23)C1=O`: the half-maximal inhibitory concentration (IC50) came out at 0.76 µM in the assay on DU-145 [1], 1.35 µM with HT-29 and 0.34 µM in the assay with L1210.
For `CN1C(=O)c2c(c3c4ccccc4[nH]c3c3cc4ccccc4cc23)C1=O`, the values for the IC50 with L1210 and in the assay on DU-145 [2] were 2.9 µM and 1.1 µM, respectively.
Turning to `CN(C)CCOc1ccc2c(c1)[nH]c1c3cc4ccccc4cc3c3c(c21)C(=O)N(C)C3=O`, the 50% inhibitory concentration (IC50) with DU-145 [1] amounted to 4.5 µM; in the assay with L1210 it was 1.5 µM.
Regarding `O=C1c2c(c3c4ccc(O)cc4[nH]c3c3cc4ccccc4cc23)C(=O)N1C(CO)CO`, the half-maximal inhibitory concentration (IC50) with DU-145 [1] stood at 0.0068 µM; in the assay with HT-29 it was 1.34 µM; in the assay with L1210, 0.2 µM.
On to `CN1C(=O)c2c(c3c4cc(O)ccc4[nH]c3c3cc4ccccc4cc23)C1=O`, for which the concentration for half-maximal inhibition (IC50) with DU-145 [1] turned out to be 6.8 µM; with L1210 it was 3.9 µM.
Take `CN(C)CCN1C(=O)c2c(c3c4cc(O)ccc4[nH]c3c3cc4ccccc4cc23)C1=O`: the IC50 came out at 0.108 µM in the assay on DU-145 [1] and 0.036 µM in the assay with L1210.
On the same counts, the results for `CN1C(=O)c2c(c3c4ccc(O)cc4[nH]c3c3cc4ccccc4cc23)C1=O` are 4.7 µM and 5.2 µM.
With `O=C1c2c(c3c4cc(O)ccc4[nH]c3c3cc4ccccc4cc23)C(=O)N1C(CO)CO`, the 50% inhibitory concentration (IC50) in the assay on DU-145 [1] is 2.13 µM; in the assay with HT-29, 2.88 µM; with L1210, 1.19 µM.
For the compound `CN1C(=O)c2c(c3c4ccccc4n(CCN4CCOCC4)c3c3cc4ccccc4cc23)C1=O`, in the assay on L1210, 2.4 µM corresponded to half-maximal inhibition (IC50).
For the compound `O=C1c2c(c3c4ccc(O)cc4[nH]c3c3cc4ccccc4cc23)C(=O)N1CCNCCO`, the IC50 was 1.11 µM with DU-145 [1], 5.5 µM in the assay with HT-29 and 0.51 µM in the assay with L1210.
